Hits are enriched below; roughly 2.1% of the tested compounds scored in any of these assays.
PAX8 reporter: lowers PAX8-driven luciferase in RMG-I cells | RMG-I TPO-luciferase reporter, SteadyGlo, 24 h | 360,000 compounds, 1.2% hits | inhibition, % at 12.6 µM;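 active means mean replicate inhibition at least 60% with every replicate also reaching 60%; inconclusive means only one of the two criteria is met; inactive means mean below 60% and not all replicates reaching 60%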;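 further: luciferase light reporting Pax8 driven TPO promoter activity; plate controls were median of neutral control wells for no effect and mitoxantrone controls for full effect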
AF4-AF9 inh: blocks AF4 peptide binding to human AF9. 350,000 compounds, 0.47% hits. AlphaScreen, biotin-AF4 peptide binding to FLAG-AF9. AID 651704. P42568. inhibition, % at 10 µM;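 active means every replicate reaching a set inhibition limit, whatever the replicate mean, cut at about 25% in these data; inconclusive means mean inhibition reaches that limit but some replicates miss it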;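 further: 0% = plate neutral control median and 100% = total signal loss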
Target sequence (P42568 whole entry, looked up): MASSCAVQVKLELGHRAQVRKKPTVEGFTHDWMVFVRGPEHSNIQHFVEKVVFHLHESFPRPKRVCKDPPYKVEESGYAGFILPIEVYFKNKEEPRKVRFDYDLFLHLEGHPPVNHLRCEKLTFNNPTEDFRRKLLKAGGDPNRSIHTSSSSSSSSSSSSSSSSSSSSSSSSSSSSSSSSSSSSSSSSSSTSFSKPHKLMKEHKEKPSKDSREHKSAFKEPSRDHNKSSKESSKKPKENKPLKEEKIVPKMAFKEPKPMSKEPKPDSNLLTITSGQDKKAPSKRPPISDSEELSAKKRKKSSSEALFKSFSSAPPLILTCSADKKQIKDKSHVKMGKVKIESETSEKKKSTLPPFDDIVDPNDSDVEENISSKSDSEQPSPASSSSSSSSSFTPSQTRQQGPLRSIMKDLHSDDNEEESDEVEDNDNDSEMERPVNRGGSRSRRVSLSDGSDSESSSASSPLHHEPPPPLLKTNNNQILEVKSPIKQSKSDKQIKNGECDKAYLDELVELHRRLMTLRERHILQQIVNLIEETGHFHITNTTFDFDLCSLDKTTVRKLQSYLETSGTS
PGC1a acetyl inh: lowers PGC1a acetylation signal in U2OS cells; AlphaScreen anti-acetyl-lysine; with virally co-expressed GCN5 acetyltransferase; inhibition, % at 15.6 µM; 350,000 compounds, 0.17% hits;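 active means every replicate shows inhibition of at least 40%; inconclusive means mean inhibition at least 40% but some replicate below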;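 further: 0% = neutral control wells and 100% = positive control wells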
EWS-Fli inh: blocks EWS/Fli oncoprotein-driven transcription | A673 NR0B1-luciferase reporter, viability-normalised | inhibition, % at 12.6 µM | 350,000 compounds, 0.67% hits | AID 651661;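 active means mean inhibition of at least 50% after viability correction, with every replicate also passing that limit; inconclusive means mean reaches 50% but only one of two replicates passes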;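 further: firefly luciferase signal divided by Alamar Blue viability fluorescence both relative to DMSO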
Xi reactivation: activators of X-chromosome reactivation in mouse fibroblasts; XiGFP mouse fibroblasts, % GFP-positive cells imaging, 3 d; cells co-treated with 5-aza-dC sensitizer; scaled so ellipticine positive control = 100%; activation, % at 7.58 µM; 360,000 compounds, 0.055% hits; AID 743238;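 active means mean normalized replicate activation at least 10% and every replicate at or above 10%; inconclusive means only one of the two criteria met; inactive means mean below 10% and not all replicates reach 10%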;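 further: 0% = median of on-plate neutral control wells and 100% = ellipticine 6 µM median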
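Material: XiGFP fibroblasts, SV40-immortalized; Buffer or medium: DMEM containing 5-aza-dC; Compound dosing: single point; Times: 3 days compound exposure.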
GSIS activator: GLuc luminescence reporter in INS-1E cells, primary screen for activators of glucose-dependent secretion of insulin; INS-1E GLuc reporter insulin secretion, 2-3 h; 370,000 compounds, 0.61% hits; activation, % at 16.6 µM;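 active means lowest replicate activation of at least 40%, so every replicate reaches that level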;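 further: 0% = median of neutral control wells and 100% = median of IBMX positive control wells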
Starred values were filed as active, the others as inactive; ? = inconclusive; / = no result shown; ! = a repeat was not active.

SMILES	PAX8 reporter	AF4-AF9 inh	PGC1a acetyl inh	EWS-Fli inh	Xi reactivation	GSIS activator
CC(=O)OC1C(O)C(C)OC(OC2C(OC(=O)C3CCC4C(C3)OC3(CC(OC(=O)/C=C/c5ccccc5)C(C)CO3)C43CO3)OC(C)C(O)C2OC(C)=O)C1O (stereo not given)	104*	0	78*	36	3	-23
CC=Cc1ccc2n(c1=O)C[C@@H]1[C@@H](CO)[C@H](C(=O)OC)[C@H]2N1C(=O)CC1CC1 (mixture of isomers)	-14	3	6	7	1	5
C1=C(c2ccccc2)CCNC1	3	-4	?	-1	0	-6
CCC(C)NC(=O)CCC(=O)OC1O[C@H]2OC3(C)CC[C@H]4[C@H](C)CCC(C1C)C24OO3 (stereo not given in full)	40	-3	23	35	0	0
CCCNC(=O)[C@H]1[C@H](CO)[C@H]2Cn3c(cccc3=O)[C@H]2N1C	-14	-1	/	-4	2	8
O=c1[nH]c2ccccc2n1C1CCN(C(c2ccnc3ccccc23)c2nnnn2-c2ccc3c(c2)OCCO3)CC1 (stereo not given)	77*	-1	5	1	0	-6
Clc1ccc(COC(Cn2ccnc2)c2ccc(Cl)cc2Cl)c(Cl)c1 (stereo not given)	3	6	-26	19	0	49*!
CCCCn1nnnc1C(CCSC)N1CCC(n2c(=O)[nH]c3ccccc32)CC1 (stereo not given)	17	7	9	-9	0	-8
COc1ccc(-c2ccc([C@H]3[C@H]4CN(C(=O)Cc5ccccc5)CCCCN4[C@H]3CO)cc2)cc1	13	-5	-5	/	0	-16
CCCCn1nnnc1C(CCc1ccccc1)N1CCC(n2c(=O)[nH]c3ccccc32)CC1 (stereo not given)	81*	-2	-14	15	0	/
COC(=O)[C@H]1[C@H](CO)[C@H]2Cn3c(ccc(C4=CCCCC4)c3=O)[C@@H]1N2Cc1cccnc1	3	1	5	-2	0	10
O=c1[nH]c2ccccc2n1C1CCN(C(CCc2ccccc2)c2nnnn2-c2ccc3c(c2)OCCO3)CC1 (stereo not given)	106*	-2	33	41	0	-5
COc1cccc(OC)c1C1=NCC(=O)Nc2c1oc1ccc(Br)cc21	76*	12	-18	47	1	-8
COc1ccc(C(c2nnnn2-c2ccc3c(c2)OCCO3)N2CCC(n3c(=O)[nH]c4ccccc43)CC2)cc1 (stereo not given)	10	2	-21	0	0	-38
Cc1ccccc1NC(=NCCCN1CC1)Nc1ccccc1C	16	78*	/	-8	1	/
CSc1ncc(Br)c(N2CC2)n1	0	3	-6	5	0	42*
Nc1c(Br)cc2c3c(cccc13)-c1ccccc1-2	-14	1	/	-8	27*	-52
O=C(CN1CCOCC1)c1cccc2ccccc12	6	/	3	/	/	/
O=[N+]([O-])c1ccc(-[n+]2c(-c3ccccc3)cc(-c3ccccc3)cc2-c2ccccc2)cc1	-3	8	-11	1	0	-16
C/C=C/c1ccc(C2[C@H]3CNC[C@@H]2N3CC2CCCCC2)cc1 (stereo not given in full)	-4	/	-3	76*	0	5
Cc1nn(Cc2ccc(Cl)cc2Cl)c(Cl)c1C(=O)Nc1ccc(OC(F)F)cc1	31	/	3	/	0	71*
CCCCC1(CCCC)C(=O)NC(=Nc2cccc(C)c2)NC1=O	5	/	1	/	/	/
Cc1c(C(=O)c2cccc3ccccc23)c2cccc3c2n1[C@H](CN1CCOCC1)CO3	101*	1	/	-8	0	/
N#CC(C#N)=NNc1ccc(-n2ccc(C(F)(F)F)n2)cc1	94*	9	8	23	0	-5
N#Cc1cccc(-c2ccc([C@@H]3[C@@H](CO)N4CCCCN(C(=O)Cc5cccnc5)C[C@H]34)cc2)c1	-8	/	2	-6	0	-4
FC(F)(F)CN1C[C@@H]2C(c3ccc(Br)cc3)[C@H](C1)N2CC1CC1 (stereo not given in full)	/	/	/	/	0	3

Screens from PubChem.
